Data taken from ChEMBL document CHEMBL4145662, “Novel Nonsteroidal Progesterone Receptor (PR) Antagonists with a Phenanthridinone Skeleton” (ACS Med Chem Lett, 2018).
Active and inactive are the calls of the source. The calls are words filed in the database; no cut-off is given here.

Experiments:
[1] = biological target: T1, Oxysterols receptor LXR-beta (Homo sapiens, UniProt P55055); experiment: Antagonist activity at human GAL4N-fused LXRbeta LBD expressed in HEK293 cells assessed as reduction in T0901317-induced transactivation activity after 24 hrs by luciferase reporter gene assay; type: cell-based
T1 sequence (P55055 whole entry): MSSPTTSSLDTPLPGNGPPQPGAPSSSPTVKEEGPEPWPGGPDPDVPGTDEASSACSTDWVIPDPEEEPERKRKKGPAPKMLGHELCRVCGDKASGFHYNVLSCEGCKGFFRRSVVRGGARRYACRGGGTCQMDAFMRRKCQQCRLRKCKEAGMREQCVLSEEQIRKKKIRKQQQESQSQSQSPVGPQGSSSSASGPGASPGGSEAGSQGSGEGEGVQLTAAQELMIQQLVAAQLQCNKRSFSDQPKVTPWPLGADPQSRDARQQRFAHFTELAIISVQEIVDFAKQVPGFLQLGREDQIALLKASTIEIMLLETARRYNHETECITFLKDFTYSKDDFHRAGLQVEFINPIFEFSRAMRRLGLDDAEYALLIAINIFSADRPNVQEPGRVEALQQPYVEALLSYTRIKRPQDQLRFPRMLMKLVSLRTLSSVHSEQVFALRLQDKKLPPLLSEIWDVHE

[2] = biological target: T2, Nuclear receptor ROR-gamma (Homo sapiens) (UniProt P51449); experiment: Antagonist activity at human RORgamma1 expressed in HEK293 cells at 20 uM after 24 hrs by luciferase reporter gene assay; type: cell-based
T2 sequence (whole entry): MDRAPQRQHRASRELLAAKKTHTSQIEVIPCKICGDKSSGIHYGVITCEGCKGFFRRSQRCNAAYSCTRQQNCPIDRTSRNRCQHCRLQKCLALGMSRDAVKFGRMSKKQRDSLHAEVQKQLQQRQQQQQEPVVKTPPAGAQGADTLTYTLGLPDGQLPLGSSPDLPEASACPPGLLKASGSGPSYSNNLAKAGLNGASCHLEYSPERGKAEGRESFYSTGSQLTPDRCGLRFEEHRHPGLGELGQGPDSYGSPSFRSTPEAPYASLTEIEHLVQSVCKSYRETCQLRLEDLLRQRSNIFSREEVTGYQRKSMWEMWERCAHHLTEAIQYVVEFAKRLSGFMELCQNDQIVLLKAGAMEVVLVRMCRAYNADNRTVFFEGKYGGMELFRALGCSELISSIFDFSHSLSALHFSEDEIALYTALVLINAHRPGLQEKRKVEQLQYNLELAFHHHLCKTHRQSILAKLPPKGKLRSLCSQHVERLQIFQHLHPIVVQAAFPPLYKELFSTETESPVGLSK
In short: (§1)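 Inverse agonism at RORα, RORβ or RORγ measured by reporter gene assay.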

Androgen receptor = biological target: T3, Androgen receptor (Homo sapiens, UniProt P10275); experiment: Antagonist activity at human CMX-AR expressed in HEK293 cells assessed as reduction in dihydrotestosterone-induced transactivation activity after 24 hrs by luciferase reporter gene assay; type: cell-based
T3 sequence (P10275 whole entry): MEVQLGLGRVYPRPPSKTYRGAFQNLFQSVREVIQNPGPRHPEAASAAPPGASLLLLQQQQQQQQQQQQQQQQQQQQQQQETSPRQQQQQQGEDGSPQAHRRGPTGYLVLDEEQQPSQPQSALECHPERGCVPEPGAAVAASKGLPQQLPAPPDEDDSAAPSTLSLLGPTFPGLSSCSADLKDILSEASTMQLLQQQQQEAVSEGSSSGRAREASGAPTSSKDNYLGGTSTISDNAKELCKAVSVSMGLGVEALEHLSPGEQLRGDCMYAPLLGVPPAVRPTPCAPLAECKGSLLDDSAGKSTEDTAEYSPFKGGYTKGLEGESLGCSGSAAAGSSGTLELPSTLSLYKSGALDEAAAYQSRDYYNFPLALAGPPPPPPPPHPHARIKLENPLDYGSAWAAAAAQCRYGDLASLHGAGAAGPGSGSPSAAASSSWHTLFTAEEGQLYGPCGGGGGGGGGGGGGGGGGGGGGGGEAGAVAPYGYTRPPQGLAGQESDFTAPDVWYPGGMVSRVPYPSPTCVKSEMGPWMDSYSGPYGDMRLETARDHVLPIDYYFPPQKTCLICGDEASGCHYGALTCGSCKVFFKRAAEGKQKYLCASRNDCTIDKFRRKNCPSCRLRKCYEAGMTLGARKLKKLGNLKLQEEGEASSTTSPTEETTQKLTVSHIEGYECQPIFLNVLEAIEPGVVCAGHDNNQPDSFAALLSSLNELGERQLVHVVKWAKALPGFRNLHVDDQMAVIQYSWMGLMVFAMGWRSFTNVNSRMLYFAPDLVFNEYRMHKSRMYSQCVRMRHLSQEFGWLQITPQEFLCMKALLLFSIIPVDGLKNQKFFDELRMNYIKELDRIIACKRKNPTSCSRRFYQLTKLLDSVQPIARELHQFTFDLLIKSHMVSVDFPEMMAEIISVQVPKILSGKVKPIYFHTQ
In short: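 AR antagonism measured by reporter gene assay with dihydrotestosterone (0.3 nM) as agonist.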

[3] = biological target: T4, Oxysterols receptor LXR-beta (Homo sapiens) (UniProt P55055); experiment: Antagonist activity at human GAL4N-fused LXRbeta LBD expressed in HEK293 cells assessed as reduction in T0901317-induced transactivation activity at 20 uM after 24 hrs by luciferase reporter gene assay; type: cell-based
T4 sequence (whole entry): T1 sequence (P55055 whole entry)

[4] = biological target: T5, Nuclear receptor ROR-gamma (Homo sapiens, UniProt P51449); experiment: Antagonist activity at human RORgamma1 expressed in HEK293 cells after 24 hrs by luciferase reporter gene assay; type: cell-based; in short: as §1
T5 sequence (P51449 whole entry): T2 sequence (whole entry)

[5] = Apparent permeability across apical to basolateral side in human Caco2 cells at 10 uM; type: ADME, cell-based; details: caco-2, 10 µM
[6] = Stability in human liver microsomes at 0.1 uM by LC-MS/MS analysis; type: ADME, microsome

IC50 [1] [µM]	Activity [2]	IC50 (Androgen receptor) [µM]	Activity [3]	IC50 [4] [µM]	Papp [5]	Stability [6]	Structure (SMILES)
> 20	inactive						Cc1cc(C(O)(C(F)(F)F)C(F)(F)F)cc2c3ccc(F)cc3c(=O)n(C)c12
	inactive	1.8	inactive				Cc1cc(C(O)(C(F)(F)F)C(F)(F)F)cc2c1[nH]c(=O)c1cc(F)ccc12
> 20		> 20		> 20	Permeable	Stable	Cc1cc(C(O)(C(F)(F)F)C(F)(F)F)cc2c1[nH]c(=O)c1ccccc12
